According to ChEMBL document CHEMBL4342471, “Discovery of Thieno[2,3-d]pyrimidine-Based Hydroxamic Acid Derivatives as Bromodomain-Containing Protein 4/Histone Deacetylase Dual Inhibitors Induce Autophagic Cell Death in Colorectal Carcinoma Cells” (J Med Chem, 2020):
The source made the active and inactive calls. The calls are words filed in the database; no cut-off is given here.

Assays:
[1] = test system: SW-620; assay: Antiproliferative activity against human SW620 cells assessed as reduction in cell viability measured after 24 to 48 hrs by MTT assay; assay type: functional, cell-based
[2] = test system: HCT-116; assay: Cytotoxicity against human HCT116 cells assessed as reduction in cell viability at 0.5 uM incubated for 24 to 48 hrs in presence of 500 uM type 3 PI3K inhibitor, 3-MA by MTT assay; assay type: functional, cell-based
Method in brief: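 HCT-116 viability was read by MTT after treatment with 0.5 μM compound, with or without the autophagy inhibitor 3-MA at 500 μM.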

[3] = Toxicity in BALB/cAnNCrl mouse xenografted with human HCT116 cells assessed as effect on heart morphological changes at 15 to 30 mg/kg, po administered on day 1 to day 19 measured on day 19 by hematoxylin and eosin staining based assay; assay type: organism-based; conditions: in vivo
Method in brief: (§1)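 HCT-116 xenograft mice dosed orally at 15 or 30 mg/kg for 19 days, saline as vehicle control; body weights tracked, and main organs sectioned and H&E-stained at study end.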

[4] = test system: HCT-116; assay: Antitumor activity against human HCT116 cells xenografted in BALB/cAnNCrl mouse assessed as average tumor growth inhibition at 15 to 30 mg/kg, po administered on day 1 to day 19 relative to control; assay type: functional
Method in brief: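 HCT-116 xenografts in mice were given the test agent orally at 15 or 30 mg/kg, with a saline control group, over 19 days. Tumor volume was followed during treatment and tumors were weighed at the end. Body weight was monitored. Inhibition is expressed as treatment-to-control (T/C) ratio.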

[5] = molecular target: T1, Protein deacetylase HDAC6 (Homo sapiens, UniProt Q9UBN7); assay: Inhibition of HDAC6 (unknown origin) using biotinylated histone H3 KAc peptide (1 to 21 residues) as substrate by HTRF assay
T1 sequence (Q9UBN7 whole entry): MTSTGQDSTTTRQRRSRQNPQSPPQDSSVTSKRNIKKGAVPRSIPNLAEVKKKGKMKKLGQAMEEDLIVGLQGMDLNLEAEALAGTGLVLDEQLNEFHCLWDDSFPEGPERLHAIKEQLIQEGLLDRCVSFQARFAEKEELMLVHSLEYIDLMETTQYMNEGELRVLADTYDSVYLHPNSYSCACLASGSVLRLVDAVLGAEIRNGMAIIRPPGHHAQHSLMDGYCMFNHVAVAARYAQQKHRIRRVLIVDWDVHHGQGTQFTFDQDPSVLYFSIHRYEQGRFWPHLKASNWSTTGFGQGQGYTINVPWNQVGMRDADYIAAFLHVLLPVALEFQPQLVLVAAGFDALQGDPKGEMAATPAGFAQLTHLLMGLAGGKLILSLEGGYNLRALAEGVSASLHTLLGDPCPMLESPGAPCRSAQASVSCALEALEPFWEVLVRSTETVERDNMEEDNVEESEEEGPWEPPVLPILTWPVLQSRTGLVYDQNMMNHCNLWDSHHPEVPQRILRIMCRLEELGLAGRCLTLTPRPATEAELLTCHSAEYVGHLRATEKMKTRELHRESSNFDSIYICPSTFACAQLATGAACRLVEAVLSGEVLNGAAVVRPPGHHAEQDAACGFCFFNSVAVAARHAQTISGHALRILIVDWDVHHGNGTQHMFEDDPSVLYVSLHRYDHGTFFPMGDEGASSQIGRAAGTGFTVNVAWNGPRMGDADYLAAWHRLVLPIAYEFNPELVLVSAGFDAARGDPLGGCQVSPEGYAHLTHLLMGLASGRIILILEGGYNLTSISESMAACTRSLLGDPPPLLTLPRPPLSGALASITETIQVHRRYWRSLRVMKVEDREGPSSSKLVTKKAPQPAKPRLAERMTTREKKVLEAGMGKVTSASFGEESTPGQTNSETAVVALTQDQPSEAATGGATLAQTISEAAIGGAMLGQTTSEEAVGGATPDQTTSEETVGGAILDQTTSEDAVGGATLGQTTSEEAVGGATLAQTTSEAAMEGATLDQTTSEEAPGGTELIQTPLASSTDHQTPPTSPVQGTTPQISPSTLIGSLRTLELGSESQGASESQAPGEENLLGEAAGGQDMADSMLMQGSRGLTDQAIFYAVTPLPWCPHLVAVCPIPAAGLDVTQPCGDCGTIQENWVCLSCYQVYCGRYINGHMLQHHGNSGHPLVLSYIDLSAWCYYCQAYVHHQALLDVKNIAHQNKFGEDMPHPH

[6] = Toxicity in BALB/cAnNCrl mouse xenografted with human HCT116 cells assessed as effect on spleen morphological changes at 15 to 30 mg/kg, po administered on day 1 to day 19 measured on day 19 by hematoxylin and eosin staining based assay; assay type: organism-based; conditions: in vivo; method in brief: as §1
[7] = test system: HCT-116; assay: Induction of apoptosis in human HCT116 cells assessed as apoptotic cells at 0.2 uM by Annexin-V FITC/propidium iodide staining-based flow cytometry (reference value: 6.3 +/- 0.4 %); assay type: functional
[8] = test system: HCT-116; assay: Induction of apoptotic cell death in human HCT116 cells by Annexin-V FITC/propidium iodide staining-based flow cytometry; assay type: functional
[9] = molecular target: Bromodomain-containing protein 3 (Homo sapiens, UniProt Q15059); assay: Inhibition of human recombinant His-tagged BRD3 BD1 domain expressed in Escherichia coli BL21(DE3)-R3-pRARE2 cells by AlphaScreen assay
Chain of Bromodomain-containing protein 3 (Q15059 whole entry, the tested form may be a part): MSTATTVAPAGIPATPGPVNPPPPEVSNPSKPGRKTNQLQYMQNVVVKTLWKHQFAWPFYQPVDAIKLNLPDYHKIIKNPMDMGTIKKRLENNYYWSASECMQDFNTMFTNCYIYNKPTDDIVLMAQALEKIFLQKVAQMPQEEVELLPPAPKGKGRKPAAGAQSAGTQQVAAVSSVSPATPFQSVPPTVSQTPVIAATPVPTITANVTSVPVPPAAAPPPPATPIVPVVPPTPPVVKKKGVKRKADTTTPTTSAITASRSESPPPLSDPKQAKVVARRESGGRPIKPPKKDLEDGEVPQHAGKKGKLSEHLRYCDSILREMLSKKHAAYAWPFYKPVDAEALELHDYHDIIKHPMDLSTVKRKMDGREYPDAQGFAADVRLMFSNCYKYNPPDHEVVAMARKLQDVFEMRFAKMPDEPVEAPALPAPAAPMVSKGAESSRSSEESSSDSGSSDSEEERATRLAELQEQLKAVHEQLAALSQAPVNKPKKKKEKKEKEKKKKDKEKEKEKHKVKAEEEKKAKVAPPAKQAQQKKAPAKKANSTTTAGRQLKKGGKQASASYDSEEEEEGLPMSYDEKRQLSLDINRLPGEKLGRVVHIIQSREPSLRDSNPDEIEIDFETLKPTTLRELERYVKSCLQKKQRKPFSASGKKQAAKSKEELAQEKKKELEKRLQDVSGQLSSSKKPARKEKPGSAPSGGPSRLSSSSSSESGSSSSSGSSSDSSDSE

[10] = molecular target: Histone deacetylase 5 (Homo sapiens, UniProt Q9UQL6); assay: Inhibition of HDAC5 (unknown origin) using biotinylated histone H3 KAc peptide (1 to 21 residues) as substrate by HTRF assay
Chain of Histone deacetylase 5 (Q9UQL6 whole entry, the tested form may be a part): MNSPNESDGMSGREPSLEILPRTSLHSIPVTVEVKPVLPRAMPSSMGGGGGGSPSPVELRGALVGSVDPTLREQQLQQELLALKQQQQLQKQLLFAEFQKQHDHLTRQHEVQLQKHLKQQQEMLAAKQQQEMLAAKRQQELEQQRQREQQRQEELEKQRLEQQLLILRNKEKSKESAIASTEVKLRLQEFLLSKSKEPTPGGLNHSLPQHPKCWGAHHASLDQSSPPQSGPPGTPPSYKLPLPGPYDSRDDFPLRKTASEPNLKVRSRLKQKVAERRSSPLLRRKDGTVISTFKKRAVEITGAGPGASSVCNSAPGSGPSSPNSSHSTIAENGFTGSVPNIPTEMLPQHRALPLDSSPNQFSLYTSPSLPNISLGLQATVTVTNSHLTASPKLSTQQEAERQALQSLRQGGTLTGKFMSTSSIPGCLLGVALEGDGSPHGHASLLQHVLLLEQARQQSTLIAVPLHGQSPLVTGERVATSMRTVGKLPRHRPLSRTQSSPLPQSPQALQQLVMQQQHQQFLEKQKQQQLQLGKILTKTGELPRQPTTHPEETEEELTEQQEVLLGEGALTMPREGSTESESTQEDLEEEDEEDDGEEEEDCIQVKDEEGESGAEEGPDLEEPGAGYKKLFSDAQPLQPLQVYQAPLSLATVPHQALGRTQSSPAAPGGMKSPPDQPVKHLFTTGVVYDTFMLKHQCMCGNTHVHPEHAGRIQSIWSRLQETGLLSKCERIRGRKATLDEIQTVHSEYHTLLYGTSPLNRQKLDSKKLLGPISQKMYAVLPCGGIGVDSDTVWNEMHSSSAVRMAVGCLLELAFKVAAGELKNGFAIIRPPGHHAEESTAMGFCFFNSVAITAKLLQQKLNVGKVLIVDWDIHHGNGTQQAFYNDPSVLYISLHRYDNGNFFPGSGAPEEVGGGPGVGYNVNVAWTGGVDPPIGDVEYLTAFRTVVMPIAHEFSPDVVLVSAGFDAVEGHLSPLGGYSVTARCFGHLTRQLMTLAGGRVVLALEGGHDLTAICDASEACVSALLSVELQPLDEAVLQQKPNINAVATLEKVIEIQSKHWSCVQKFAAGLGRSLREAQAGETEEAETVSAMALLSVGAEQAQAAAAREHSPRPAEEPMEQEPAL

[11] = molecular target: Bromodomain-containing protein 4 (Homo sapiens, UniProt O60885); assay: Inhibition of BRD4 in human HCT116 cells assessed as induction of autophagy by measuring LC3-I cleavage to LC3-II at 0.5 uM measured after 24 hrs by Western blot analysis; assay type: cell-based
Method in brief: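 HCT-116 cells were treated for 24 hours with 0.5 μM, 2.0 μM or 10 μM agents. LC3 (LC3-I to LC3-II conversion) and p62 were then detected by western blot.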

SMILES: Cc1cc(-c2nc3sc4c(c3c(=O)[nH]2)CCN(C)C4)cc(C)c1OCCCCCC(=O)NO
- IC50 [1]: 1780 nM
- Activity [2]: inactive
- Activity [3]: Non-Toxic
- growth inhibition (GI) [4]: 68.8%
- IC50 [5]: 73 nM
- Activity [6]: Non-Toxic
- Activity [7]: 33.2%
- Activity [8]: Dose-dependent effect
- IC50 [9]: > 20000 nM
- IC50 [10]: > 10000 nM
- inhibition [11]: Active
